Among the data in PubChem BioAssay AID602319 (The Scripps Research Institute Molecular Screening Center, 2012) are inhibition values, retold here.

This test deals with Monoacylglycerol lipase ABHD6 (Mus musculus) (UniProt Q8R2Y0). Put plainly: off-target ABHD6 activity blockade – biochemical, gel-based competitive ABPP, fluorescence, mouse, in vitro, selectivity assay for DAGLb inhibitor project, late-stage follow-up (AID 602319). The conditions noted are these: Neuro-2A membrane proteome, HT-01 probe, stronger effect = higher value. A digest of the protocol: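 Measure: % inhibition relative to DMSO control; Test system: Neuro-2A mouse neuroblastoma membrane proteome with endogenous ABHD6; Quantity: proteome 1 mg/mL; Control set: DMSO vehicle high, gel background low; Technique: SDS-PAGE with in-gel fluorescence scan, band integrated optical density; Times: compound preincubation 30 min, probe labelling 30 min, 37 °C; Buffer or medium: DPBS.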
Sequence of Monoacylglycerol lipase ABHD6 (Mus musculus) (Q8R2Y0 whole entry, looked up): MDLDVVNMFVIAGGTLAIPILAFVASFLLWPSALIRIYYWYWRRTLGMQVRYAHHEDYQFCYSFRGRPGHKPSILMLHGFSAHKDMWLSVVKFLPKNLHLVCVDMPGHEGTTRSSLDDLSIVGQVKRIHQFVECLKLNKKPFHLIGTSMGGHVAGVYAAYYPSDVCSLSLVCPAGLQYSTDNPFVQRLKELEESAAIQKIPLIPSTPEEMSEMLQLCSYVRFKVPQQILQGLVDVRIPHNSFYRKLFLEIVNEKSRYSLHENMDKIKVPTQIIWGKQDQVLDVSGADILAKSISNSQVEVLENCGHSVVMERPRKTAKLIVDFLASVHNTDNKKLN

By inhibition is commonly meant how much of the control response was suppressed.

Calls of active or inactive are those of the source.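 How the source made its calls: active means inhibition of at least 50% at 0.01 µM compound; inactive means the rest.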

`O=C(c1ccc(-c2ccc(-c3cn(C(=O)N4CCCCC4Cc4ccccc4)nn3)cc2)cc1)N1CCCCC1` (centres undefined): the inhibition (ABHD6 inhibition, at 0.001 µM) was found to be 9% and the inhibition (at 0.01 µM) is 79%.

Take `O=C(N1CCCCC1c1ccccc1)n1cc(-c2ccc(-c3ccccc3)cc2)nn1` (centres undefined): the inhibition (ABHD6 inhibition, at 0.001 µM) is 18% and the inhibition (at 0.01 µM) is 66%.

Regarding `NC(=O)c1ccc(-c2ccc(-c3cn(C(=O)N4CCCCC4c4ccccc4)nn3)cc2)cc1` (centres undefined), the inhibition (ABHD6 inhibition, at 0.001 µM) is 17% and the inhibition (at 0.01 µM) was 27% (inactive).

As for `O=C(O)c1cccc(-c2ccc(-c3cn(C(=O)N4CCCCC4CCc4ccccc4)nn3)cc2)c1` (centres undefined), the inhibition (ABHD6 inhibition, at 0.001 µM) worked out at 33% and the inhibition (at 0.01 µM) was 94%.

In the case of `O=C(N1CCCCC1c1ccccc1)n1cc(-c2ccc(-c3ccccc3CO)cc2)nn1` (centres undefined), the inhibition was 38% (ABHD6 inhibition, at 0.001 µM) and 98% (at 0.01 µM).

Take `O=C(N1CCCCC1c1ccccc1)n1cc(C(O)(c2ccccc2)c2ccccc2)nn1` (centres undefined): the inhibition is, setting by setting: (ABHD6 inhibition, at 0.001 µM) 32%; (at 0.01 µM) 47% (inactive).

On to `O=C(O)c1ccc(-c2ccc(-c3cn(C(=O)N4CCCCC4CCc4ccccc4)nn3)cc2)cc1` (centres undefined), for which the inhibition (ABHD6 inhibition, at 0.001 µM) was found to be 7% and the inhibition (at 0.01 µM) is 10% (inactive).

On to `O=C(N1CCCCC1Cc1ccccc1)n1cc(-c2ccc(-c3cccc(CO)c3)cc2)nn1` (centres undefined), for which the inhibition was 41% (ABHD6 inhibition, at 0.001 µM) and 90% (at 0.01 µM).

With `COc1ccc(-c2ccc(-c3cn(C(=O)N4CCCCC4c4ccccc4)nn3)cc2)cc1` (centres undefined), the inhibition was 8% (ABHD6 inhibition, at 0.001 µM) and 18% (inactive) (at 0.01 µM).

For `O=C(O)c1cccc(-c2ccc(-c3cn(C(=O)N4CCCCC4c4ccccc4)nn3)cc2)c1` (centres undefined), the inhibition (ABHD6 inhibition, at 0.001 µM) came to 36% and the inhibition (at 0.01 µM) was 100%.

As for `O=C(N1CCCCC1CCc1ccccc1)n1cc(-c2ccc(-c3ccccc3)cc2)nn1` (centres undefined), the inhibition (ABHD6 inhibition, at 0.001 µM) worked out at 21% and the inhibition (at 0.01 µM) was 40% (inactive).

Consider `COc1ccccc1-c1ccc(-c2cn(C(=O)N3CCCCC3c3ccccc3)nn2)cc1` (centres undefined), for which the inhibition was 32% (ABHD6 inhibition, at 0.001 µM) and 90% (at 0.01 µM).

As for `COc1ccccc1-c1ccc(-c2cn(C(=O)N3CCCCC3CCc3ccccc3)nn2)cc1` (centres undefined), the inhibition reads like this: (ABHD6 inhibition, at 0.001 µM) 27%; (at 0.01 µM) 70%.

As to `O=C(c1ccc(-c2ccc(-c3cn(C(=O)N4CCCCC4c4ccccc4)nn3)cc2)cc1)N1CCCCC1` (centres undefined), the inhibition runs as follows: (ABHD6 inhibition, at 0.001 µM) 35%; (at 0.01 µM) 94%.

For the compound `O=C(N1CCCCC1c1ccccc1)n1cc(-c2ccc(-c3ccc(CO)cc3)cc2)nn1` (centres undefined), the inhibition reads like this: (ABHD6 inhibition, at 0.001 µM) 18%; (at 0.01 µM) 47% (inactive).

Turning to `COc1ccccc1-c1ccc(-c2cn(C(=O)N3CCC(Cc4ccccc4)CC3)nn2)cc1`, the inhibition (ABHD6 inhibition, at 0.001 µM) worked out at 78% and the inhibition (at 0.01 µM) was 100%.

For the compound `COc1ccccc1-c1ccc(-c2cn(C(=O)N3CCCC(Cc4ccccc4)C3)nn2)cc1` (centres undefined), the inhibition was 53% (ABHD6 inhibition, at 0.001 µM) and 100% (at 0.01 µM).
